Data: ChEMBL document CHEMBL1269004, “Synthesis of a 6-methyl-7-deaza analogue of adenosine that potently inhibits replication of polio and dengue viruses” (J Med Chem, 2010)
The source made the active and inactive calls. The rule behind the calls is not given here.

What was measured:
[1] = Cytotoxicity against human HeLaS3 cells after 24 hrs by celltiter-glo assay; type: cell-based; details: HeLa S3, 24 h
Procedure, shortened: (§1)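 HeLa S3 cells (4 × 10^3/well, plated 24 h before) exposed to a nucleoside concentration series at 37 °C, final 0.1% DMSO, for 7, 24 or 48 h. Cells PBS-washed; viability read as ATP-dependent luminescence (CellTiter-Glo) after 10 min at 22 °C. IC50 from a four-parameter fit of luminescence vs concentration.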

[2] = Cytotoxicity against human HeLaS3 cells after 48 hrs by celltiter-glo assay; type: cell-based; details: HeLa S3, 48 h; procedure, shortened: as §1
[3] = Cytotoxicity against human HeLaS3 cells after 7 hrs by celltiter-glo assay; type: cell-based; details: HeLa S3, 7 h; procedure, shortened: as §1
[4] = test system: dengue virus type 2; assay: Antiviral activity against Dengue virus type 2 in BHK-21 cells assessed as inhibition of viral replication after 24 hrs by luciferase assay; type: functional, organism-based; details: BHK-21, 24 h
Procedure, shortened: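 BHK-21 cells stably carrying a luciferase DENV2 replicon, grown in DMEM/F-12 with 10% FBS. Seeded 24 h ahead, then exposed for 24 h to a nucleoside concentration series in media with 1% DMSO. Cells PBS-washed and lysed; luciferase luminescence read on the lysate.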

[5] = test system: Enterovirus C; assay: Antiviral activity against Poliovirus infected in human HeLaS3 cells assessed as inhibition of viral replication treated 1 hr before infection measured after 2 days; type: functional, organism-based; details: HeLa S3
Procedure, shortened: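 HeLa S3 cells (1 × 10^5, plated 1 day prior) pretreated 1 h at 37 °C with nucleoside in 0.1% DMSO media, then infected with 1 × 10^6 PFU PV in PBS for 15 min at room temperature. Refed with nucleoside-containing media and infected 6 h at 37 °C. Cell-associated virus released by 3 freeze-thaw cycles and titered by plaque assay on HeLa S3 under 1% agarose for 2 days, with crystal violet stain. IC50 from a four-parameter fit.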

[6] = test system: dengue virus type 2; assay: Antiviral activity against Dengue virus type 2 in Vero cells assessed as inhibition of viral RNA replication […] by RT-PCR analysis; type: functional, organism-based
[7] = test system: dengue virus type 2; assay: Antiviral activity against Dengue virus type 2 in Vero cells assessed as inhibition of viral replication after 6 days using neutral red dye by plaque assay; type: functional, organism-based; details: 144 h
Procedure, shortened: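 Cells infected with DENV2, then treated for 24 h at 37 °C with a concentration series in 1% DMSO media. Supernatant overlaid with 0.9% low-melting agarose in EMEM/0.5% FBS for 6 days at 37 °C, then a second agarose layer with 0.015% neutral red added overnight. Plaques counted as PFU/ml; IC50 from a four-parameter fit of titer vs concentration.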

[8] = Cytotoxicity against human HeLaS3 cells at 100 uM after 24 hrs by celltiter-glo assay; type: cell-based; details: HeLa S3, 24 h
Procedure, shortened: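 HeLa S3 cells (4 × 10^3/well) treated 24 h at 37 °C in 0.1% DMSO. Viability measured as ATP luminescence (CellTiter-Glo) after PBS wash, read after 10 min at 22 °C, and reported as % viable cells.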

[9] = test system: Enterovirus C; assay: Activity at Poliovirus RNA-dependent RNA polymerase assessed as incorporation into opposite cytosine of viral RNA after 30 mins by denaturing PAGE analysis
[10] = test system: Enterovirus C; assay: Activity at Poliovirus RNA-dependent RNA polymerase assessed as incorporation into opposite adenine and guanine of viral RNA by denaturing PAGE analysis
Procedure, shortened: (§2)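 Pre-assembled PV 3Dpol–sym/sub primer/template (32P end-labelled) complex formed for 3 min at 30 °C. Reaction at 30 °C in 50 mM HEPES pH 7.5 with 10 mM 2-mercaptoethanol, 5 mM MgCl2, 1 µM 3Dpol, 0.5 µM duplex RNA and 0.5 mM NTP, started by adding nucleotide. Stopped at 1, 5 or 10 min, run on denaturing PAGE, phosphorimaged, and expressed as % incorporation relative to the natural NTP.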

[11] = test system: Enterovirus C; assay: Activity at Poliovirus RNA-dependent RNA polymerase assessed as incorporation into opposite uracil and cytosine of viral RNA by denaturing PAGE analysis; procedure, shortened: as §2
[12] = Binding affinity to Poliovirus RNA-dependent RNA polymerase; design: species or system Enterovirus C; details: read-out: Kd(app)

| SMILES | IC50 [1] | IC50 [2] | IC50 [3] | IC50 [4] | IC50 [5] | Kd [12] | also measured |
| --- | --- | --- | --- | --- | --- | --- | --- |
| Cc1nccc2c1ncn2[C@@H]1O[C@H](CO)[C@@H](O)[C@H]1O | > 100 µM | > 100 µM | > 100 µM | > 10 µM | > 10 µM | – | – |
| Cc1ncnc2c1ccn2[C@@H]1O[C@H](CO)[C@@H](O)[C@H]1O | – | 0.224 µM | > 100 µM | 0.877 µM | 0.011 µM | – | IC50 [6]: 0.039 µM; IC50 [7]: 0.062 µM; IC50 [8]: 0.986 µM |
| Cc1ncnc2c1ccn2[C@@H]1O[C@H](COP(=O)(O)OP(=O)(O)OP(=O)(O)O)[C@@H](O)[C@H]1O | – | – | – | – | – | 120 µM | Activity [9]: 60%; Activity [10]: inactive; Activity [11]: Active |
| Cc1ccnc2c1ncn2[C@@H]1O[C@H](CO)[C@@H](O)[C@H]1O | > 100 µM | > 10 µM | > 100 µM | > 10 µM | > 10 µM | – | – |
| Nc1ncnc2c1ccn2[C@@H]1O[C@H](CO)[C@@H](O)[C@H]1O [TUBERCIDIN] | 0.819 µM | 0.4 µM | 1.44 µM | – | 0.03 µM | – | – |
| COC[C@H]1O[C@@H](n2ccc3c(C)ncnc32)[C@H](O)[C@@H]1O | > 100 µM | > 100 µM | > 100 µM | > 10 µM | > 10 µM | – | – |
| Cc1ncnc2c1ncn2[C@@H]1O[C@H](CO)[C@@H](O)[C@H]1O | 6.68 µM | 2.2 µM | 17.7 µM | 5.46 µM | 1.01 µM | – | – |
| Nc1ncnc2c1ncn2[C@@H]1O[C@H](COP(=O)(O)OP(=O)(O)OP(=O)(O)O)[C@@H](O)[C@H]1O [ADENOSINE TRIPHOSPHATE] | – | – | – | – | – | 134 µM | – |
| Cc1ncnc2c1ncn2[C@@H]1O[C@H](COP(=O)(O)OP(=O)(O)OP(=O)(O)O)[C@@H](O)[C@H]1O | – | – | – | – | – | 170 µM | Activity [9]: 40%; Activity [10]: inactive; Activity [11]: Active |
| NC(=O)c1ncn([C@@H]2O[C@H](COP(=O)(O)OP(=O)(O)OP(=O)(O)O)[C@@H](O)[C@H]2O)n1 [RTP] | – | – | – | – | – | 496 µM | – |
